# Laboratory results from publication PMC10558795 (Redox Biology, 2023).
# Like-named read-outs stand apart in the source and are kept apart here.
# What was measured:
# NQO1-YFP H1299 cells = experiment: Cell viability; format: cell-based, human; details: Homo sapiens, NCI-H1299, read-out: Cell viability (IC50, μM)
# Procedure, shortened: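 NQO1-YFP H1299 reporter cells (YFP in NQO1 intron 1, constitutive mCherry) were seeded 1000/well in 384-well plates and cultured overnight. Primary screen: 1 μM compound in 0.1% DMSO, one well each, with CDDO 200 nM and 0.1% DMSO controls. Retests used 10-point serial dilutions from 10 µM in triplicate, with brusatol control. Imaged at 0, 24, 48, 64 h (YFP = NRF2 activity, mCherry = viability); IC₅₀ by curve fit.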
# NRF2 (NRF2^Mut-KYSE180) = NRF2 (NRF2^Mut-KYSE180) (Homo sapiens, UniProt Q16236, D77V); experiment: CHX chase analysis of NRF2 half-life in KYSE180 cells; format: cell-based; details: PYR 10 μM, MIT 20 nM
# Sequence of NRF2 (NRF2^Mut-KYSE180) (Q16236 whole entry D77V): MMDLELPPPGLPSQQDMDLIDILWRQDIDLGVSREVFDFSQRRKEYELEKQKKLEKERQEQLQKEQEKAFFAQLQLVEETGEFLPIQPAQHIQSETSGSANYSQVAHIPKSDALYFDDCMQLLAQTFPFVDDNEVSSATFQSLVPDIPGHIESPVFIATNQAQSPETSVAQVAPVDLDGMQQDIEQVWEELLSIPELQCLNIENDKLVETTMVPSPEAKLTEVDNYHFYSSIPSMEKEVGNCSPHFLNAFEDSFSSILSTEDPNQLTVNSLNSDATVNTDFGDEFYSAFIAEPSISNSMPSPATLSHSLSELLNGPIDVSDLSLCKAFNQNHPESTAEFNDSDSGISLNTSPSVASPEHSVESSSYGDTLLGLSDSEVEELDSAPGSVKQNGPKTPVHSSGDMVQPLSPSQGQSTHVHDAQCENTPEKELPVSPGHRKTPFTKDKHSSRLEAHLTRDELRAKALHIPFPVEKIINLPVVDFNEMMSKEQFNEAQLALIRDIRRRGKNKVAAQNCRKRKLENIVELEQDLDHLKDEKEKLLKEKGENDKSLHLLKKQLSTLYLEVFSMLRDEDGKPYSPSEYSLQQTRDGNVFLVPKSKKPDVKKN
# Procedure, shortened: (§1)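 Cells were grown in RPMI1640 GlutaMAX with 10% FBS and 1% penicillin/streptomycin at 37 °C, 5% CO₂. They were pre-incubated 4 h with test compound, then given 200 μg/ml cycloheximide to block protein synthesis. Cells were harvested at set time points after cycloheximide. Total lysates were run on SDS-PAGE and blotted for NRF2 and GAPDH, and band densities were used to calculate NRF2 half-life.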
# [1] = mice, i.p., cited from earlier work
# [2] = humans, 50 mg/day, p.o., 3 weeks; cited from earlier work
# [3] = test system: NRF2 and NQO1 expression in NRF2^Mut-KYSE180 cells; experiment: Western blotting of NRF2 and NQO1 expression in KYSE180 cells; format: cell-based, human
# Procedure, shortened: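 NRF2-mutant KYSE180 cells (37 °C, 5% CO₂) treated with test compound; nuclear and cytosolic fractions prepared with a nuclear extraction kit. Proteins separated by SDS-PAGE onto nitrocellulose, primary antibody overnight at 4 °C, chemiluminescence on film. Bands quantified by densitometry, mean ± SD, Student's t-test.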
# [4] = test system: Sox2CreER;LSL-Nrf2^E79Q/+ mice; experiment: Therapeutic effect on the NRF2^high esophageal phenotype in Sox2CreER; format: in vivo, mouse
# Procedure, shortened: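 Sox2CreER;LSL-Nrf2^E79Q/+ mice induced with tamoxifen (75 mg/kg/day i.p., 5 days), then given oral test compound in N-methyl-2-pyrrolidone:PEG300 (1:9). Part of forestomach resected at Week 1; rest of forestomach and esophageal epithelium taken at Week 3 sacrifice, with BrdU 50 mg/kg i.p. 2 h before. Analysis by Western blotting, H&E, and IHC (DAB, no-primary-antibody controls).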
# [5] = target: NRF2 ubiquitination (KYSE70) (Homo sapiens, UniProt Q16236, W24C); experiment: NRF2-IP and ubiquitin western blotting in KYSE70 cells; format: cell-based; details: NRF2^Mut-KYSE70; PYR 10 μM, MIT 20 nM; presence or absence of MG132
# Sequence of NRF2 ubiquitination (KYSE70) (Q16236 whole entry W24C): as the sequence (Q16236 whole entry D77V) above, with W24C, V77D counted along it
# Procedure, shortened: (§2)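 Cells treated with test compound, then with or without MG132 (10 μM), lysed in RIPA buffer. Lysate precleared on protein G agarose 1 h at 4 °C, then incubated with 1 μg anti-NRF2 antibody overnight at 4 °C with rotation. Immunocomplexes captured on protein G agarose 1.5 h at 4 °C, washed, boiled in 2X SDS loading buffer at 95 °C for 5 min, and immunoblotted for ubiquitin.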
# [6] = target: NRF2 ubiquitination (KYSE180) (Homo sapiens, UniProt Q16236, D77V); experiment: NRF2-IP and ubiquitin western blotting in KYSE180 cells; format: cell-based; details: NRF2^Mut-KYSE180; PYR 10 μM, MIT 20 nM; presence or absence of MG132
# Sequence of NRF2 ubiquitination (KYSE180) (Q16236 whole entry D77V): as the sequence (Q16236 whole entry D77V) above
# Procedure, shortened: as §2
# NRF2 (NRF2^WT-KYSE450) = NRF2 (NRF2^WT-KYSE450) (Homo sapiens, UniProt Q16236); experiment: CHX chase analysis of NRF2 half-life in KYSE450 cells; format: cell-based; details: PYR 10 μM, MIT 20 nM
# Sequence of NRF2 (NRF2^WT-KYSE450) (Q16236 whole entry): as the sequence (Q16236 whole entry D77V) above, with V77D counted along it
# Procedure, shortened: as §1
# [7] = test system: mouse NRF2 target genes in the esophageal epithelium; experiment: RNAseq of esophageal epithelium of Sox2CreER; format: in vivo; details: PYR given after tamoxifen induction
# Procedure, shortened: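 Sox2CreER;LSL-Nrf2^E79Q/+ mice induced with tamoxifen (75 mg/kg/day i.p., 5 days), then dosed orally with test compound in N-methyl-2-pyrrolidone:PEG300 (1:9). Part of forestomach resected at Week 1; esophageal epithelium harvested at sacrifice, Week 3. Total RNA sequenced; data normalized; overall NRF2 target-gene expression calculated at natural log scale.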
# adult wild-type mice = experiment: Dose-finding experiment in adult wild-type mice; format: in vivo, mouse
# Procedure, shortened: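 Adult wild-type mice, n = 5 per group, dosed orally once daily for 4 weeks with test compound dissolved in N-methyl-2-pyrrolidone:PEG300 (1:9). Grooming, physical strength, movement and body weight tracked during dosing; blood collected for complete blood count, analysed by ANOVA.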
# NRF2-ARE binding = NRF2-ARE binding (Homo sapiens, UniProt Q16236, W24C); experiment: ELISA-based TransAM NRF2-ARE binding assay with KYSE70 nuclear extracts
# Sequence of NRF2-ARE binding (Q16236 whole entry W24C): as the sequence (Q16236 whole entry D77V) above, with W24C, V77D counted along it
# Procedure, shortened: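 TransAM ELISA: nuclear extract from untreated KYSE70 cells (20 μg/well) added to wells containing ARE oligonucleotide. Test compound, competitor or mutated competitor added, then 1 h incubation with mild agitation and washing. Anti-NRF2 antibody 1 h, then HRP-conjugated secondary antibody and substrate; A450nm read.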
# [8] = test system: NRF2 expression in Nrf2^WT MEEC; experiment: NRF2 expression in mouse esophageal epithelial cells; format: cell-based
# Procedure, shortened: (§3)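 Nuclear and cytosolic fractions prepared with an extraction kit, or whole-cell lysates in RIPA buffer. Proteins separated by SDS-PAGE, transferred to nitrocellulose, blocked and probed with primary antibody overnight at 4 °C. Chemiluminescence detected on film and quantified by densitometry; band data as mean ± SD, Student's t-test.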
# [9] = test system: NRF2 and NQO1 expression in NRF2^Mut-KYSE70 cells; experiment: Western blotting of NRF2 and NQO1 expression in KYSE70 cells; format: cell-based, human; details: KYSE70 cells
# Procedure, shortened: as §3
# [10] = target: NRF2 ubiquitination (KYSE450) (Homo sapiens, UniProt Q16236); experiment: NRF2-IP and ubiquitin western blotting in KYSE450 cells; format: cell-based; details: NRF2^WT-KYSE450; PYR 10 μM, MIT 20 nM; only in the presence of MG132
# Sequence of NRF2 ubiquitination (KYSE450) (Q16236 whole entry): as the sequence (Q16236 whole entry D77V) above, with V77D counted along it
# Procedure, shortened: as §2
# [11] = test system: NFE2L2 mRNA and NRF2 target genes; experiment: qPCR of NFE2L2 mRNA and NRF2 target genes; format: cell-based, human
# Procedure, shortened: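 Gene expression quantified by real-time PCR using gene-specific primers and TaqMan probes on a 96-well real-time PCR system.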
# [12] = PYR given after tamoxifen induction
compound,measurement,setting,value
"CCc1nc(N)nc(N)c1-c1ccc(Cl)cc1 [PYR, Pyrimethamine]",IC50,NQO1-YFP H1299 cells,1.17 µM
same,Effect on NRF2 half-life,NRF2 (NRF2^Mut-KYSE180),shortened NRF2 half-life
same,Cmax,[1]; 12.5 mg/kg,8.04 µM
same,Cmax,[1]; 25 mg/kg,18.5 µM
same,Cmax,[1]; 50 mg/kg,35.8 µM
same,Cmax,[1]; 75 mg/kg,28.2 µM
same,Cmax,[2],8.28 µM
same,Expression of nuclear NRF2 and cytoplasmic NQO1,[3],inhibited the expression of nuclear NRF2 and cytoplasmic NQO1 in a dose- and time-dependent manner
same,NRF2^high esophageal phenotype,"[4]; 30 mg/kg/day, p.o.",effectively inhibited
same,Toxicity,"[4]; 30 mg/kg/day, p.o.",no observed toxicity
same,Expression of NRF2 and its target genes (HMOX1 and AKR1C3) in the esophageal epithelium,[4]; [12],significantly inhibited the expression
same,"NQO1, GCLC and GCLM expression in the esophageal epithelium",[4]; [12],"inhibited, yet without statistical significance"
same,NRF2 expression in the forestomach,[4]; [12],significantly inhibited
same,NRF2 ubiquitination,[5],promoted NRF2 ubiquitination
same,NRF2 ubiquitination,[6],promoted NRF2 ubiquitination
same,Effect on NRF2 half-life,NRF2 (NRF2^WT-KYSE450),not changed
same,Overall mRNA expression level of mouse NRF2 target genes in the esophageal epithelium,[7],significantly inhibited the overall mRNA expression level
same,Myelosuppression (complete blood count),adult wild-type mice; 30 mg/kg/day,not myelosuppressive
same,Myelosuppression (complete blood count),"adult wild-type mice; 60 mg/kg/day, p.o., 4 weeks",resulted in myelosuppression including leukopenia and lymphopenia
same,Impact on body weight and general health,"adult wild-type mice; 15, 30 and 60 mg/kg/day, p.o., 4 weeks",did not observe any negative impact
same,NRF2-ARE binding activity,NRF2-ARE binding,did not observe any changes
same,NRF2 expression,[8],upregulated NRF2 expression
same,Expression of nuclear NRF2 and cytoplasmic NQO1,[9],inhibited the expression of nuclear NRF2 and cytoplasmic NQO1 in a dose- and time-dependent manner
same,NRF2 ubiquitination,[10],slightly promoted NRF2 ubiquitination
same,"NFE2L2 mRNA and NRF2 target genes (AKR1B10, AKR1C2, AKR1C3, PGD, SLC7A11, TKT) by qPCR",[11],downregulation
